The record followed here is ChEMBL document CHEMBL2069274, “Novel 3-nitro-1H-1,2,4-triazole-based amides and sulfonamides as potential antitrypanosomal agents” (J Med Chem, 2012).

In one data set the test system is L6. Nature of the data set: Cytotoxicity against rat L6 cells. The format is cell-based. A digest of the protocol:
(§1)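 96-well format screens: bloodstream-form T. b. rhodesiense trypomastigotes, T. cruzi amastigotes within infected L6 rat skeletal myoblasts, axenically grown L. donovani amastigotes, and uninfected L6 cells for cytotoxicity. IC50 (μM) obtained by linear regression from sigmoidal dose–inhibition curves.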

For data set [1], the system named is Trypanosoma brucei brucei. Put plainly: Selectivity ratio of IC50 for Trypanosoma brucei brucei Lister 427 clone 221a overexpressing tet-inducible NTR in absence of tetracycline to IC50 for Trypanosoma brucei brucei overexpressing tet-inducible NTR in presence of tetracyclin.
Data set [2] in a line: Selectivity index, ratio of IC50 for rat L6 cells to IC50 for Trypanosoma cruzi Tulahuen C4 amastigotes.
The subject of another data set is Leishmania donovani. Put plainly: Antileishmanial activity against Leishmania donovani MHOM-ET67/L82 amastigotes. The format is functional, organism-based. The method in brief: as §1
For data set [3], the system named is Trypanosoma brucei brucei. Nature of the data set: Antitrypanosomal activity against bloodstream form of Trypanosoma brucei brucei Lister 427 clone 221a overexpressing tet-inducible NTR in absence of tetracycline after 3 days. The settings on record: 72 h.
For data set [4], the system named is Trypanosoma cruzi. Nature of the data set: Antitrypanosomal activity against Trypanosoma cruzi Tulahuen C4 amastigotes. The format is functional, organism-based. A digest of the protocol:
as §1

The test system of data set [5] is Trypanosoma cruzi. Put plainly: Ratio of benznidazole IC50 to compound IC50 for Trypanosoma cruzi Tulahuen C4 amastigotes. The format is functional.
Data set [6] deals with Trypanosoma brucei brucei. Nature of the data set: Antitrypanosomal activity against bloodstream form of Trypanosoma brucei brucei Lister 427 clone 221a overexpressing tet-inducible NTR in presence of tetracycline after 3 days. The settings on record: 72 h.
A short description of data set [7]: Selectivity index, ratio of IC50 for rat L6 cells to IC50 for Trypanosoma brucei rhodesiense STIB900 trypomastigotes.
For data set [8], the system named is Trypanosoma brucei brucei. Nature of the data set: Antitrypanosomal activity against bloodstream form of Trypanosoma brucei brucei Lister 427 clone 221a. The format is functional, organism-based. A digest of the protocol: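 Bloodstream-form parasites seeded at 1 × 10^3 per ml in growth medium with a range of compound concentrations; where required, TbNTR expression induced with tetracycline (1 μg/mL). Incubation 3 days at 37 °C, then Alamar blue added for a further 16 h. Cell density read and IC50 determined.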

Data set [9] deals with Trypanosoma brucei rhodesiense. Nature of the data set: Antitrypanosomal activity against Trypanosoma brucei rhodesiense STIB 900 trypomastigotes. The format is functional, organism-based. A digest of the protocol: as §1
Data set [10] concerns Trypanosoma brucei brucei. Put plainly: Activity of Trypanosoma brucei brucei recombinant Type I nitroreductase assessed as oxidised NADH level by spectrophotometric analysis. The method in brief: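 His-tagged recombinant TbNTR, purified, assayed spectrophotometrically at 340 nm with nitrotriazole substrate (100 μM) and NADH (100 μM); activity expressed as nmol NADH oxidized min−1 mg−1 enzyme.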

Data set [11] addresses Trypanothione reductase (Trypanosoma brucei brucei) (UniProt P39051). Nature of the data set: Inhibition of Trypanosoma brucei brucei trypanothione reductase at <100 uM.

Structures are written as SMILES. Activity calls are given as the source filed them. The calls are words filed in the database; no cut-off is given here. Bounds are passed on as bounds.

Sequence of Trypanothione reductase (Trypanosoma brucei brucei) (P39051 whole entry, looked up): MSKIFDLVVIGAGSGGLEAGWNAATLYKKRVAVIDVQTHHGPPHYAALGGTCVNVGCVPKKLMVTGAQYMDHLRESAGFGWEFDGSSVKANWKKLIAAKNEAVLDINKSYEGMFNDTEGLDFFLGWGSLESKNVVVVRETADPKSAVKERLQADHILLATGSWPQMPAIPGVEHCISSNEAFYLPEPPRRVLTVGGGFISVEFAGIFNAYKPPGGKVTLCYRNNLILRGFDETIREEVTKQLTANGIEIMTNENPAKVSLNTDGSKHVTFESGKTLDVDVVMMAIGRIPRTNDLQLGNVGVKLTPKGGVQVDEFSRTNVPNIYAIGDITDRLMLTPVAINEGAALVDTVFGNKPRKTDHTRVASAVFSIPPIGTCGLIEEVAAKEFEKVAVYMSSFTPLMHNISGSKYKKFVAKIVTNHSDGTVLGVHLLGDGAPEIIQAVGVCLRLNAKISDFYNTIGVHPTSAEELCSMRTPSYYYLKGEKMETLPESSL

For the compound `Cc1ccc(S(=O)(=O)NCCCn2cnc([N+](=O)[O-])n2)cc1`, the IC50 was greater than 308 µM in the data set on L6; 38.1 µM in the data set on Leishmania donovani; 5630 nM in [3]; 412 nM with Trypanosoma cruzi [4]; 240 nM in data set [6]; 4 µM in data set [8]. In data set [9], this compound returned an IC50 of 2.54 µM. Besides, the “Ratio IC50” value in data set [1] was 23; in the data set with Trypanosoma cruzi [5] it was 3.8. Besides, the values for the selectivity ratio in data set [2] and in data set [7] were greater than 747 and greater than 121, respectively.
As to `O=[N+]([O-])c1ncn(CCNS(=O)(=O)c2ccc(C(F)(F)F)cc2)n1`, the IC50 in the data set with L6 was 200 µM; with Leishmania donovani it was 32.4 µM; in the data set with Trypanosoma cruzi [4], 803 nM; in data set [8], greater than 10 µM; in data set [9], 2.79 µM. For the same compound, the selectivity ratio in [2] came out at 248. Further, the “Ratio IC50” value with Trypanosoma cruzi [5] worked out at 1.9. In data set [10], the outcome was Active.
For `O=C(Cn1cnc([N+](=O)[O-])n1)NCc1ccccc1`, the IC50 with L6 is 345 µM; in the data set on Leishmania donovani, 28.1 µM; in the data set on Trypanosoma cruzi [4] it was 3380 nM; in [8], greater than 10 µM; in [9], 9.96 µM. In addition, the selectivity ratio in data set [2] was 102. Besides, in the data set on Trypanosoma cruzi [5], the “Ratio IC50” value is recorded as 0.5. In addition, the outcome in [10] was Active.
On to `O=C(NCCCCn1cnc([N+](=O)[O-])n1)c1ccc(C(F)(F)F)cc1`, for which the IC50 in the data set with L6 amounted to 104 µM; in the data set with Leishmania donovani it was 7.93 µM; in [3], 1300 nM; in the data set on Trypanosoma cruzi [4], 176 nM; in data set [6], 130 nM; in data set [8] it was 0.9 µM. Besides, the IC50 in data set [9] was 0.501 µM. For the same compound, the “Ratio IC50” value in data set [1] is 10; with Trypanosoma cruzi [5], 8.9. In addition, the selectivity ratio is 591 in data set [2] and 208 in data set [7]. In [10], the outcome was Active.
Regarding `O=C(NCCCCn1cnc([N+](=O)[O-])n1)c1ccc2ccccc2n1`, the IC50 with L6 is 91.5 µM; in the data set on Leishmania donovani, 13.4 µM; in the data set on Trypanosoma cruzi [4] it was 132 nM; in [8], greater than 10 µM; in data set [9], 4 µM. The selectivity ratio in [2] was 691. Also, the “Ratio IC50” value with Trypanosoma cruzi [5] worked out at 11.8. In data set [10], the outcome was Active.
On to `O=[N+]([O-])c1ncn(CCNS(=O)(=O)c2cc(C(F)(F)F)cc(C(F)(F)F)c2)n1`, for which the IC50 was 111 µM in the data set with L6; 33.3 µM in the data set on Leishmania donovani; 1680 nM with Trypanosoma cruzi [4]; 7.9 µM in [8]; 36.7 µM in [9]. Further, the selectivity ratio in data set [2] came out at 66.2; in [7] it was 3. Moreover, the “Ratio IC50” value in the data set on Trypanosoma cruzi [5] is recorded as 0.9.
As to `Nc1nc(N)nc(Nc2ccc([As]3SCC(CO)S3)cc2)n1` (stereo not given) [MELARSOPROL], the “Ratio IC50” value in data set [1] is 1. The IC50 in data set [3] and in [6] was 3.4 nM throughout.
As for `O=[N+]([O-])c1nccn1CCCNS(=O)(=O)c1ccc(C(F)(F)F)cc1`, the IC50 with L6 turned out to be 176 µM; in the data set on Leishmania donovani it was 15.6 µM; with Trypanosoma cruzi [4] it was 1660 nM; in data set [9], 27.5 µM. Besides, the selectivity ratio in data set [2] amounted to 106. The inhibition result in data set [11] is “inactive”. Moreover, the “Ratio IC50” value with Trypanosoma cruzi [5] amounted to 0.9.
Consider `O=[N+]([O-])c1ncn(CCCNS(=O)(=O)c2cc(C(F)(F)F)cc(C(F)(F)F)c2)n1`, for which the IC50 in the data set with L6 was 109 µM; in the data set on Leishmania donovani, 20.7 µM; in the data set on Trypanosoma cruzi [4] it was 322 nM; in [8] it was 6.6 µM; in data set [9] it was 11.3 µM. Also, the selectivity ratio in data set [2] came out at 338; in [7], 9.6. For the same compound, the “Ratio IC50” value in the data set with Trypanosoma cruzi [5] was determined as 4.9.
Regarding `O=[N+]([O-])c1ncn(CCCNS(=O)(=O)c2ccc(-c3ccccc3)cc2)n1`, the IC50 came to 50 µM in the data set with L6; 7.54 µM in the data set with Leishmania donovani; 440 nM in [3]; 28 nM in the data set on Trypanosoma cruzi [4]; 70 nM in data set [6]; 0.5 µM in data set [8]. The midpoint of inhibition in [9], the IC50, lay at 1.05 µM. In addition, the “Ratio IC50” value in data set [1] is recorded as 6; in the data set with Trypanosoma cruzi [5], 55.8. Further, in data set [2], the selectivity ratio worked out at 1760.
On to `CC1CS(=O)(=O)CCN1/N=C/c1ccc([N+](=O)[O-])o1` (stereo not given) [NIFURTIMOX], for which, in [1], the “Ratio IC50” value is 13. Besides, the result in [10] was Active.
Take `O=C(NCCCn1cnc([N+](=O)[O-])n1)Nc1cc(C(F)(F)F)cc(C(F)(F)F)c1`: the IC50 with L6 is 24.2 µM; with Leishmania donovani, 11.4 µM; in data set [3], 810 nM; in the data set on Trypanosoma cruzi [4], 734 nM; in data set [6] it was 180 nM; in data set [8], 1 µM. Half-maximal inhibition in data set [9] (IC50) required 6.03 µM. In addition, the “Ratio IC50” value in [1] is 5; in the data set with Trypanosoma cruzi [5], 2.1. Moreover, the values for the selectivity ratio in data set [2] and in [7] were 33 and 4, respectively.
On to `O=C(Cn1ccnc1[N+](=O)[O-])NCc1ccccc1` [BENZNIDAZOLE], for which the “Ratio IC50” value in [1] was 10. For the same compound, the IC50 worked out at 21800 nM in [3], 1560 nM in the data set on Trypanosoma cruzi [4] and 2200 nM in [6].
As to `O=C(NCCCn1cnc([N+](=O)[O-])n1)c1cc(C(F)(F)F)cc(C(F)(F)F)c1`, the IC50 is 187 µM with L6; 12.3 µM in the data set on Leishmania donovani; 642 nM in the data set on Trypanosoma cruzi [4]; greater than 10 µM in data set [8]; 16.4 µM in data set [9]. Besides, the figures for the selectivity ratio in data set [2] and in [7] were 291 and 11.4, respectively. Also, the “Ratio IC50” value in the data set on Trypanosoma cruzi [5] is 2.4.
As to `O=[N+]([O-])c1ncn(CCNS(=O)(=O)Cc2ccccc2)n1`, the IC50 in the data set with L6 is greater than 322 µM; in the data set on Leishmania donovani, 113 µM; in the data set on Trypanosoma cruzi [4], 6460 nM; in data set [9] it was 8.39 µM. The selectivity ratio was greater than 48 in [2] and greater than 38.3 in data set [7]. In the data set with Trypanosoma cruzi [5], the “Ratio IC50” value came out at 0.2.
Consider `O=C(NCCCn1cnc([N+](=O)[O-])n1)c1ccc(-c2ccccc2)cc1`, for which the IC50 in the data set on L6 was determined as 117 µM; in the data set on Leishmania donovani, 8.37 µM; in data set [3], 280 nM; in the data set on Trypanosoma cruzi [4], 43 nM; in data set [6], 50 nM; in [8], 0.3 µM. In [9], the midpoint of inhibition, the IC50, lay at 0.587 µM. The “Ratio IC50” value in data set [1] was 6; in the data set with Trypanosoma cruzi [5], 36.3. Besides, the selectivity ratio was found to be 2780 in [2] and 199 in [7].
Turning to `O=C(NCCCn1cnc([N+](=O)[O-])n1)c1ccc2ccccc2n1`, the IC50 was 218 µM in the data set on L6; 19.9 µM in the data set on Leishmania donovani; 138 nM in the data set on Trypanosoma cruzi [4]; greater than 10 µM in [8]; 3.22 µM in data set [9]. The selectivity ratio in data set [2] was 1580. For the same compound, in [11], the inhibition result was “inactive”. The “Ratio IC50” value in the data set with Trypanosoma cruzi [5] is given as 11.3. In data set [10], the outcome was Active.
In the case of `O=C(NCCn1cnc([N+](=O)[O-])n1)c1ccc(OC(F)(F)F)cc1`, the IC50 was greater than 261 µM in the data set with L6, 29.2 µM in the data set on Leishmania donovani, 730 nM with Trypanosoma cruzi [4] and 1.99 µM in data set [9]. Besides, the values for the selectivity ratio in data set [2] and in data set [7] were greater than 357 and greater than 131, respectively. Also, the “Ratio IC50” value in the data set on Trypanosoma cruzi [5] was determined as 2.1.
For the compound `O=C(NCCCCn1cnc([N+](=O)[O-])n1)c1ccc(OC(F)(F)F)cc1`, the IC50 in the data set with L6 was greater than 268 µM; in the data set on Leishmania donovani, 13 µM; in [3] it was 1050 nM; in the data set on Trypanosoma cruzi [4], 113 nM; in data set [6], 100 nM; in [8], 3.6 µM. In addition, inhibition in data set [9] was half-maximal at 1.39 µM (IC50). Further, the “Ratio IC50” value is 11 in data set [1] and 13.8 in the data set on Trypanosoma cruzi [5]. In addition, the figures for the selectivity ratio in data set [2] and in data set [7] were greater than 2380 and greater than 193, respectively. Also, the inhibition result in [11] is “inactive”.
As to `O=C(Cn1cnc([N+](=O)[O-])n1)N1CCC(Cc2ccccc2)CC1`, the IC50 with L6 is 144 µM; in the data set with Leishmania donovani it was 51.4 µM; in the data set with Trypanosoma cruzi [4] it was 307 nM; in data set [8], greater than 10 µM; in data set [9], 3.4 µM. In addition, the selectivity ratio in data set [2] is 468. Also, the inhibition result in data set [11] was “inactive”. In addition, in the data set on Trypanosoma cruzi [5], the “Ratio IC50” value is given as 5.1.
Regarding `O=C(Cn1cnc([N+](=O)[O-])n1)NCc1ccc(C(F)(F)F)cc1`, the IC50 amounted to 129 µM in the data set on L6; 10.4 µM in the data set on Leishmania donovani; 970 nM with Trypanosoma cruzi [4]; 8.5 µM in [8]; 6.47 µM in data set [9]. For the same compound, the selectivity ratio in [2] was 133. For the same compound, in data set [11], the inhibition result is “inactive”. Also, the “Ratio IC50” value with Trypanosoma cruzi [5] is recorded as 1.6.

The IC50 is the point on the concentration scale where inhibition reaches its midpoint.
